Legend:
[1] = Inhibition of mouse full length GST-tagged BRAF V600E mutant using MEK1 as substrate incubated for 1 hr prior to substrate addition measured after 25 min by gel electrophoresis
Summary of the method: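 Kinase activity was read out as BRAF V600E-mediated phosphorylation of MEK. Results are given as IC50 values.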

[2] = Antiproliferative activity against human WM266.4 cells expressing BRAF V600E mutant after 24 hrs by MTT assay; format: functional; conditions: WM 266-4, 24 h
[3] = Antiproliferative activity against human WM1361 cells expressing wild type BRAF after 24 hrs by MTT assay; format: functional, cell-based; conditions: WM1361, 24 h
[4] = biological target: Serine/threonine-protein kinase B-raf (Homo sapiens, UniProt P15056, V600E); experiment: Inhibition of BRAF V600E mutant in human WM266.4 cells assessed as inhibition of ERK1/2 phosphorylation by ELISA; format: cell-based
[5] = biological target: Epidermal growth factor receptor (Homo sapiens, UniProt P00533); experiment: Inhibition of EGFR
[6] = biological target: Receptor tyrosine-protein kinase erbB-2 (Homo sapiens, UniProt P04626); experiment: Inhibition of HER2
[7] = Inhibition of bovine FAK isolated from brain after 20 mins by turbidimetric analysis; design: species or system Bos taurus
Aurora kinase A = biological target: T1, Aurora kinase A (Homo sapiens, UniProt O14965); experiment: Inhibition of human recombinant Aurora A kinase using PLK as substrate incubated for 15 mins prior to substrate addition measured after 60 mins by immunofluorescence method
T1 sequence (O14965 whole entry): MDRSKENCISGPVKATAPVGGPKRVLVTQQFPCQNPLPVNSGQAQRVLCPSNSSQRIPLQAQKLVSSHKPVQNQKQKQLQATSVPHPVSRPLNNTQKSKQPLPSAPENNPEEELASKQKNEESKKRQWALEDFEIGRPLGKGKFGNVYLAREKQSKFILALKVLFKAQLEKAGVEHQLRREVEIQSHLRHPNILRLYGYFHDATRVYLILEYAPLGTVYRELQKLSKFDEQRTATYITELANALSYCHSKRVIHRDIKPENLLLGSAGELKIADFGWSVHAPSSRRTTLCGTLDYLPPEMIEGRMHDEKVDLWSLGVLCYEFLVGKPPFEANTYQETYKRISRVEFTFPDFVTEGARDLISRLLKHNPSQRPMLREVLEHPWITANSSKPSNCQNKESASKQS

[8] = biological target: Vascular endothelial growth factor receptor 2 (Homo sapiens, UniProt P35968); experiment: Inhibition of VEGFR2 using gastrin as substrate after 60 mins by immunofluorescence method
Chain of Vascular endothelial growth factor receptor 2 (P35968 whole entry): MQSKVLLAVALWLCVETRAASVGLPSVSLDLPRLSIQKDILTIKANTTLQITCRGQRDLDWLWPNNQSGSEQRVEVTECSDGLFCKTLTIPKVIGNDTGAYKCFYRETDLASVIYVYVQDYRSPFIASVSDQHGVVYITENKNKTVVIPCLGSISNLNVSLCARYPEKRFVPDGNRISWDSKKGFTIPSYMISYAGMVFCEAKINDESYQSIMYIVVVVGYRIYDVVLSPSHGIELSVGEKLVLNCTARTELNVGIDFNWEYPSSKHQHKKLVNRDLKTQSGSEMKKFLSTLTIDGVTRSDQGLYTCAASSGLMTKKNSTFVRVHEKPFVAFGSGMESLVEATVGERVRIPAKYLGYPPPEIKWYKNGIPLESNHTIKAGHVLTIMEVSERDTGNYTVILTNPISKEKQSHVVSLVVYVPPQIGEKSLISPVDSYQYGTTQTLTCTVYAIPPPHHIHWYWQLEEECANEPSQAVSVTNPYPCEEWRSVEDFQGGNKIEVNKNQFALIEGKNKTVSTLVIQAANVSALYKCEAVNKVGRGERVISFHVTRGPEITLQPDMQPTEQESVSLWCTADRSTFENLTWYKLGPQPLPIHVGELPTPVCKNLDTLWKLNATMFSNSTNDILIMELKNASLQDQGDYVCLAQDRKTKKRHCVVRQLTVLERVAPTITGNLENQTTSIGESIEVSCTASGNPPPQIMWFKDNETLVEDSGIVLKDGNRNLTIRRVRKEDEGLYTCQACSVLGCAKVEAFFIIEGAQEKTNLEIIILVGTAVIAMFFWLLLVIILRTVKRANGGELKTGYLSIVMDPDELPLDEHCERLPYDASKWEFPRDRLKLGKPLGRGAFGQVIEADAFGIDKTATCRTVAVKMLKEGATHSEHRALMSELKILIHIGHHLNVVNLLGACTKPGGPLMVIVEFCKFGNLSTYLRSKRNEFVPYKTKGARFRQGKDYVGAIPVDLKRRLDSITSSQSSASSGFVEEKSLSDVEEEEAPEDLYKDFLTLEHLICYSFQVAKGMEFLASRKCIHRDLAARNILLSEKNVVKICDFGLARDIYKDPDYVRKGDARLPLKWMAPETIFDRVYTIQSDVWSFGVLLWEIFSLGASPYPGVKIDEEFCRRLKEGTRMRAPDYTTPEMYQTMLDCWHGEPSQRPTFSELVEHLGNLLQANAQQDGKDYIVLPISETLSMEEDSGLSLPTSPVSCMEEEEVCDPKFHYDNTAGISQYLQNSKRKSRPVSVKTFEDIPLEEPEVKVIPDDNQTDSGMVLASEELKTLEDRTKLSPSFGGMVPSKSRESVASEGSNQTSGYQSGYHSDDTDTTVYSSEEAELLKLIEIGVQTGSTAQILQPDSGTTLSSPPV

Chain of Serine/threonine-protein kinase B-raf (P15056 2-766 V600E limits assumed): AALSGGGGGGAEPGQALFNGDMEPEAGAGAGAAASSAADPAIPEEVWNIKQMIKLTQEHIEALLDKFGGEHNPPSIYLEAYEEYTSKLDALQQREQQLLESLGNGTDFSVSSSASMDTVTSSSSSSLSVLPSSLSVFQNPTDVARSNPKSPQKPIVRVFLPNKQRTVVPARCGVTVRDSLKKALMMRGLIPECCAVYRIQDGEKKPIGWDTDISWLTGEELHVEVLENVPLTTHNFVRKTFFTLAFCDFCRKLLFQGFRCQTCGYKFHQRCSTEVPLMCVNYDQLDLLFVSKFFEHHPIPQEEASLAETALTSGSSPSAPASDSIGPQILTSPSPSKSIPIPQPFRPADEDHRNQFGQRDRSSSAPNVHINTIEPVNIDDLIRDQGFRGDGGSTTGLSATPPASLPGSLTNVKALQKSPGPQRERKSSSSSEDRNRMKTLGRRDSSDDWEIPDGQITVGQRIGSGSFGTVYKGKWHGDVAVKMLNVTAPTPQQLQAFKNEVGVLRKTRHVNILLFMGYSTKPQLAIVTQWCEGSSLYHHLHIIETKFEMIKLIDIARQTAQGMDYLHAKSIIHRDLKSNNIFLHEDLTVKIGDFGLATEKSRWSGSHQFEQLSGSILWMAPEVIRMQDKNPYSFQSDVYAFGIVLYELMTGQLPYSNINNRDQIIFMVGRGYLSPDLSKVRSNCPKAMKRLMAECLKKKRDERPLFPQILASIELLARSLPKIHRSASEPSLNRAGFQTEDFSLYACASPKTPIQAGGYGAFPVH
Chain of Receptor tyrosine-protein kinase erbB-2 (P04626 whole entry): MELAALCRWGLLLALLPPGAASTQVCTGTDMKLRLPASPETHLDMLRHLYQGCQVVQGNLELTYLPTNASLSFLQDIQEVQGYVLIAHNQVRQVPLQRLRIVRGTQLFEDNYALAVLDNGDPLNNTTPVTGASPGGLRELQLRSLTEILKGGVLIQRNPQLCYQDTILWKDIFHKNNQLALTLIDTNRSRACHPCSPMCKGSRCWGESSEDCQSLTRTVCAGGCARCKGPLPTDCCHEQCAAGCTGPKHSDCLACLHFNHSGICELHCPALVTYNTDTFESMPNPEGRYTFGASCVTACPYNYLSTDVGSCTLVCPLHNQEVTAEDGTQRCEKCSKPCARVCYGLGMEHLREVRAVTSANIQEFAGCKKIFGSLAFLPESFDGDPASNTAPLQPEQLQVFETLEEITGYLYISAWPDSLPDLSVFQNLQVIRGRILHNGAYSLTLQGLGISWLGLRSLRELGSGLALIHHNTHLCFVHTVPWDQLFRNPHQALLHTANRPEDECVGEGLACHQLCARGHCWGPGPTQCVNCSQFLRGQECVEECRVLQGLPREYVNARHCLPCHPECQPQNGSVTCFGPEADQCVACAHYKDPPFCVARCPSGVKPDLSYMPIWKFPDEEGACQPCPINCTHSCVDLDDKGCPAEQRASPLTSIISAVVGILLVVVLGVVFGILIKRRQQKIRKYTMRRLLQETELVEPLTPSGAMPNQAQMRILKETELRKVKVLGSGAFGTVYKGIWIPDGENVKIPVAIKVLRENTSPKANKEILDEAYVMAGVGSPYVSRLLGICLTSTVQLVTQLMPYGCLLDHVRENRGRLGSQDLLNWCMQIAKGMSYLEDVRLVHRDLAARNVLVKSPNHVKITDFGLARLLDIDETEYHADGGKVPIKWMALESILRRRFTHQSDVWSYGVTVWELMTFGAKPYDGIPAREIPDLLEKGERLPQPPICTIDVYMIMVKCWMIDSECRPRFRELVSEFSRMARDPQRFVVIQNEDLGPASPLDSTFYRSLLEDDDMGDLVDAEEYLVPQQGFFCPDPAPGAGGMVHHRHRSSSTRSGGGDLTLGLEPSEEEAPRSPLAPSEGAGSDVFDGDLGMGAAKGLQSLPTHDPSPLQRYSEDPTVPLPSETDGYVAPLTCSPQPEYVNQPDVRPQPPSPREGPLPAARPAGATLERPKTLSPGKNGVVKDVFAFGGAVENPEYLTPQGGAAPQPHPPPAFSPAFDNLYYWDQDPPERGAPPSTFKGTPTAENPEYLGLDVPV
Chain of Epidermal growth factor receptor (P00533 whole entry): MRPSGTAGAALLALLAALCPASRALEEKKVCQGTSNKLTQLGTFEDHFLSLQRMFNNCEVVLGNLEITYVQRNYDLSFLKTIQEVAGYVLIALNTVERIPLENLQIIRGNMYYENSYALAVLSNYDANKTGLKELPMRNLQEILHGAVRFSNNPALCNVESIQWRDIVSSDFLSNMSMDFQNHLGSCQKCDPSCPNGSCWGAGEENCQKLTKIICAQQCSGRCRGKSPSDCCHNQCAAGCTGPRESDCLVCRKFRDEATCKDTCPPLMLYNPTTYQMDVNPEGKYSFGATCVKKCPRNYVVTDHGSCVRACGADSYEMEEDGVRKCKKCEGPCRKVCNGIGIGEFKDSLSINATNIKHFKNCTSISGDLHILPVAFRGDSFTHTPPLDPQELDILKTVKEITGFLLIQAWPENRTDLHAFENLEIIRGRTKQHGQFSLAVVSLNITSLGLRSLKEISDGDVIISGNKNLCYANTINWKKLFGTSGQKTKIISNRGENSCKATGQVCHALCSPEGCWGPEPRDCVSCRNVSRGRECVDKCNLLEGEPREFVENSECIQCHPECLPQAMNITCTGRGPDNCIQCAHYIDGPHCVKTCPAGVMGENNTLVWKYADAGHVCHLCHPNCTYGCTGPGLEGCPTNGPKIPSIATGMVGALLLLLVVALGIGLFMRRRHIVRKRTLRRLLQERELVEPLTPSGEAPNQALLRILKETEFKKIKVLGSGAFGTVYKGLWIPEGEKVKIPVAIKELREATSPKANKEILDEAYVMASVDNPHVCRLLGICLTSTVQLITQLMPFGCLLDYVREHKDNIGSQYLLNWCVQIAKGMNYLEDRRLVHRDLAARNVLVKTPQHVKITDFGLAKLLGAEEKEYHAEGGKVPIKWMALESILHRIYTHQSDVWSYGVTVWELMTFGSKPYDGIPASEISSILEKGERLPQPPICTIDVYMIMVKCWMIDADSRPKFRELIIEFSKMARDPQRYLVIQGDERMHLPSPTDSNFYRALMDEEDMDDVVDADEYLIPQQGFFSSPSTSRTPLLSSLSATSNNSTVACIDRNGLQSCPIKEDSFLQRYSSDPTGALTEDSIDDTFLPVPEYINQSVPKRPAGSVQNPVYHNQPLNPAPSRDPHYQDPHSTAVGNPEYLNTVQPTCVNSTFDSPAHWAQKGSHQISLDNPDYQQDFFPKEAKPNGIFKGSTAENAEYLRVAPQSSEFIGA

SMILES	IC50 [1]	GI50 [2]	other results
COc1ccc(C2=NN(C(=O)c3ccc(Cl)cc3O)C(c3ccc(Cl)cc3)C2)cc1 (centres undefined)	0.16 µM	0.24 µM	GI50 [3]: 12.1 µM; IC50 [4]: 0.81 µM; IC50 [5]: 10.5 µM; IC50 [6]: > 25 µM; IC50 [7]: > 25 µM; IC50 (Aurora kinase A): > 25 µM; IC50 [8]: > 25 µM
COc1ccc(C2=NN(C(=O)c3cc(Br)ccc3O)C(c3ccc(OC)cc3)C2)cc1 (centres undefined)	4.92 µM	18.4 µM	
COc1ccc(C2=NN(C(=O)c3cc(Br)ccc3O)C(c3ccc(OCc4ccccc4)cc3)C2)cc1 (centres undefined)	7.22 µM	12.9 µM	
COc1ccc(C2=NN(C(=O)c3cc(Cl)ccc3O)C(c3ccc(OC)cc3)C2)cc1 (centres undefined)	9.3 µM	12.6 µM	
COc1ccc(C2=NN(C(=O)c3cc(OC)ccc3O)C(c3ccc(Br)cc3)C2)cc1 (centres undefined)	6.94 µM	12.9 µM	
COc1ccc(C2=NN(C(=O)c3cc(Br)ccc3O)C(c3ccc(Br)cc3)C2)cc1 (centres undefined)	3.69 µM	7.4 µM	
COc1ccc(C2=NN(C(=O)c3cc(I)ccc3O)C(c3ccc(Br)cc3)C2)cc1 (centres undefined)	4.1 µM	7.35 µM	
COc1ccc(C2=NN(C(=O)c3cc(OC)ccc3O)C(c3ccc(Cl)cc3)C2)cc1 (centres undefined)	3.72 µM	5.04 µM	
COc1ccc(C2=NN(C(=O)c3ccc(Cl)cc3O)C(c3ccc(OCc4ccccc4)cc3)C2)cc1 (centres undefined)	5.01 µM	7.89 µM	
COc1ccc(C2=NN(C(=O)c3ccc(Cl)cc3O)C(c3ccc(Br)cc3)C2)cc1 (centres undefined)	1.38 µM	2.89 µM	
COc1ccc(C2=NN(C(=O)c3cc(Cl)ccc3O)C(c3ccc(Br)cc3)C2)cc1 (centres undefined)	2.51 µM	3.48 µM	
COc1ccc(C2=NN(C(=O)c3cc(I)ccc3O)C(c3ccc(Cl)cc3)C2)cc1 (centres undefined)	1.3 µM	3.27 µM	
COc1ccc(C2=NN(C(=O)c3cc(I)ccc3O)C(c3ccc(OCc4ccccc4)cc3)C2)cc1 (centres undefined)	5.9 µM	13 µM	
COc1ccc(C2=NN(C(=O)c3cc(OC)ccc3O)C(c3ccc(OCc4ccccc4)cc3)C2)cc1 (centres undefined)	10.3 µM	13.9 µM	
COc1ccc(C2=NN(C(=O)c3cc(Br)ccc3O)C(c3ccc(Cl)cc3)C2)cc1 (centres undefined)	1.21 µM	2.39 µM	
COc1ccc(C2=NN(C(=O)c3cc(Cl)ccc3O)C(c3ccc(OCc4ccccc4)cc3)C2)cc1 (centres undefined)	5.69 µM	12.9 µM	
CNC(=O)c1cc(Oc2ccc(NC(=O)Nc3ccc(Cl)c(C(F)(F)F)c3)cc2)ccn1 [SORAFENIB]	0.06 µM	8.1 µM	
COc1ccc(C2=NN(C(=O)c3ccc(Cl)cc3O)C(c3ccc(OC)cc3)C2)cc1 (centres undefined)	7.04 µM	13.3 µM	
COc1ccc(C2=NN(C(=O)c3cc(I)ccc3O)C(c3ccc(OC)cc3)C2)cc1 (centres undefined)	13.3 µM	15.6 µM	
COc1ccc(C2=NN(C(=O)c3cc(OC)ccc3O)C(c3ccc(OC)cc3)C2)cc1 (centres undefined)	8.38 µM	> 20 µM	
COc1ccc(C2=NN(C(=O)c3cc(Cl)ccc3O)C(c3ccc(Cl)cc3)C2)cc1 (centres undefined)	0.57 µM	1.52 µM	
